A short description of data set [1]: Effect on basal VCAM-1 expression level in HUVECtert at 0.5 to 10 uM incubated for 30 mins by flow cytometry. In kind it is ADME. To be noted: human, 0.5 h. The method, boiled down: (§1)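 Unstimulated HUVECtert treated with 0.5−10 μM test agent without TNFα; surface VCAM-1, ICAM-1 or E-selectin stained with FITC-labelled antibodies and read by flow cytometry.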

The nature of data set [2]: Effect on basal ICAM-1 expression level in HUVECtert at 0.5 to 10 uM incubated for 30 mins by flow cytometry. To be noted: human, 0.5 h. In kind it is ADME. The method, boiled down:
as §1

In data set [3] the target is T1, Inhibitor of nuclear factor kappa-B kinase subunit alpha (Homo sapiens) (UniProt O15111).
T1 sequence (whole entry): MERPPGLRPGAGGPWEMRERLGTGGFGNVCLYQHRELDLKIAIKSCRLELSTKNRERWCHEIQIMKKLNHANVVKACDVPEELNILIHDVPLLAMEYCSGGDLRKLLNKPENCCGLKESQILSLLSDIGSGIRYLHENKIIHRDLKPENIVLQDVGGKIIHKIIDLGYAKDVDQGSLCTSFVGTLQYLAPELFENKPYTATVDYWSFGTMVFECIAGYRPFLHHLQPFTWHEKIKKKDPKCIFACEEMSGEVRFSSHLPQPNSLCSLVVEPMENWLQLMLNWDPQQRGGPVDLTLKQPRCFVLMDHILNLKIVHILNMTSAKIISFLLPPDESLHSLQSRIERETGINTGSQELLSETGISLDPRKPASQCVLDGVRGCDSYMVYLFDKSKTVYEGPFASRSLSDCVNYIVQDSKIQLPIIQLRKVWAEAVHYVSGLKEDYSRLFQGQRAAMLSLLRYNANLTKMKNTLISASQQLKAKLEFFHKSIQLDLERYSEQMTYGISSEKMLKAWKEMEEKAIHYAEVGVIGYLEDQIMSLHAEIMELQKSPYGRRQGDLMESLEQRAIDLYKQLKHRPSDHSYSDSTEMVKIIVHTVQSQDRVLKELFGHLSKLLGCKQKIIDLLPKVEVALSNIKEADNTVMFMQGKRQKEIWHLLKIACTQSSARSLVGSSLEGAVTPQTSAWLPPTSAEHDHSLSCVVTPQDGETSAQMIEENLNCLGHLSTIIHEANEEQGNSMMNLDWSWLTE
The data set is described as follows: Inhibition of IKKalpha phosphorylation level in TNFalpha-stimulated HUVECtert at 2 uM pretreated for 30 mins followed by TNFalpha stimulation measured after 5 to 15 mins by Western blot analysis. The essentials:
(§2)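 HUVECtert on gelatin-coated dishes pretreated with 2 μM agent or 0.1% DMSO, then TNFα 10 ng/mL; p-IKKα/β, p-IκBα and total IκBα immunoblotted at 5 or 15 min post-stimulation, actin loading control; means ± SD, n = 3, one-way ANOVA/Dunnett.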
Background: A western blot detects proteins with antibodies after separation by electrophoresis.

Data set [4] deals with T2, Inhibitor of nuclear factor kappa-B kinase subunit beta (Homo sapiens) (UniProt O14920).
T2 sequence (whole entry): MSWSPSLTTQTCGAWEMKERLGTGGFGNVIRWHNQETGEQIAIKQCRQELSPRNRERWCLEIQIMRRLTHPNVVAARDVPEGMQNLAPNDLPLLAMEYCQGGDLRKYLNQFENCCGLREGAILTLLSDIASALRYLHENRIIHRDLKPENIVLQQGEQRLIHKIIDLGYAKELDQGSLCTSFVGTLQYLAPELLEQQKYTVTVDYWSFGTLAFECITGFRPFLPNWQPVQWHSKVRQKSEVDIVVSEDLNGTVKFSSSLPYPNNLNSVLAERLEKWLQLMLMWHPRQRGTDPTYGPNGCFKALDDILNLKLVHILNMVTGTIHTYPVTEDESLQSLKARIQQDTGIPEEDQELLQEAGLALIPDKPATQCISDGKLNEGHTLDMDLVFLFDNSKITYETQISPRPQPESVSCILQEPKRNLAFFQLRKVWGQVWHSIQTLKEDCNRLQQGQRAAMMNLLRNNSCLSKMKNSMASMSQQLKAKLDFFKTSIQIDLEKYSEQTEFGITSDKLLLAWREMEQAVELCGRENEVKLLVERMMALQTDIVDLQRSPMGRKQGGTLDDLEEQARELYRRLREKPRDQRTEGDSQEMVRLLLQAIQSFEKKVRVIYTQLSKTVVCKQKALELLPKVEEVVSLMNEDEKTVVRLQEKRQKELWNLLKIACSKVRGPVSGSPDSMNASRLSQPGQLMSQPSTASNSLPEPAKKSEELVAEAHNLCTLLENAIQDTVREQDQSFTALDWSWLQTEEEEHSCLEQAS
The data set is described as follows: Inhibition of IKKbeta phosphorylation level in TNFalpha-stimulated HUVECtert at 2 uM pretreated for 30 mins followed by TNFalpha stimulation measured after 5 to 15 mins by Western blot analysis. The essentials:
as §2

Data set [5] addresses T3, NF-kappa-B inhibitor alpha (Homo sapiens) (UniProt P25963).
T3 sequence (whole entry): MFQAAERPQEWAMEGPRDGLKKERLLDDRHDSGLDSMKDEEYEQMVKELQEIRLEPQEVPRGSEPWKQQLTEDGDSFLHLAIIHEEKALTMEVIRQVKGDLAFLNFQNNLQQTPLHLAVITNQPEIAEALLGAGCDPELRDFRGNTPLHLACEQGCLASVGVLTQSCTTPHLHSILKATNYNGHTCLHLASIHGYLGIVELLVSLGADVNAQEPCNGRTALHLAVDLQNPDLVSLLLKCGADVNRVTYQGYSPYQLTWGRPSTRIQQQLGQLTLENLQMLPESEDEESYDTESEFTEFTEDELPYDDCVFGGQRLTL
Nature of the data set: Inhibition of IkappaBalpha degradation in TNFalpha-stimulated HUVECtert at 2 uM pretreated for 30 mins followed by TNFalpha stimulation measured after 5 to 15 mins by Western blot analysis. The method, boiled down:
as §2

For data set [6], the target named is Transcription factor p65 (Homo sapiens) (UniProt Q04206). Nature of the data set: Inhibition of TNFalpha-stimulated NF-kappaB p65 nuclear translocation in HUVECtert nuclear extracts at 2 uM pretreated for 30 mins followed by TNFalpha stimulation measured after 1 hr by Western blot method. The essentials: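 Cells grown 48 h, pretreated 30 min with 2 μM or 0.1% DMSO, then TNFα 10 ng/mL for 1 h. Hypotonic NP40 lysis gave cytosol; nuclei extracted in 420 mM NaCl HEPES buffer pH 7.5. Nuclear p65 by Western blot, lamin loading control, tubulin/lamin verifying fractions; n = 3.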
Sequence of Transcription factor p65 (Homo sapiens) (Q04206 whole entry): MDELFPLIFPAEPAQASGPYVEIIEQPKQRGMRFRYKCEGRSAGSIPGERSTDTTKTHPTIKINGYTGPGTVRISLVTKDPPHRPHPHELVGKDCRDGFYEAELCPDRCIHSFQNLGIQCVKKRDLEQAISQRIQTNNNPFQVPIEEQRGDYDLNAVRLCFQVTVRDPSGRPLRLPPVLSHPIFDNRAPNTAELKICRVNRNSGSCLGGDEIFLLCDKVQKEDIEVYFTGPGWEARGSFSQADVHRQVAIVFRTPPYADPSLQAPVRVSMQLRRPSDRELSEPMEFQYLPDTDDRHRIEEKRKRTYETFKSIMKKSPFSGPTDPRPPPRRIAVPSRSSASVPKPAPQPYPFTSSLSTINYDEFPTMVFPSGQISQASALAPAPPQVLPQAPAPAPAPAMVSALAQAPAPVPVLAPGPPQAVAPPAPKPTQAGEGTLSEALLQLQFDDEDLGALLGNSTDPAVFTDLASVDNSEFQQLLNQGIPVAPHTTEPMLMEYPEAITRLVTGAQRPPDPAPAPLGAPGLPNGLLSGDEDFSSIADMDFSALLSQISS

The species entered for data set [7] is Homo sapiens. The data set is described as follows: Inhibition of NF-kappaB in HUVECtert assessed as reduction in TNFalpha-induced ICAM-1 mRNA expression level at 0.5 to 5 uM pretreated for 30 mins followed by TNFalpha stimulation measured after 4 hrs by qRT-PCR analysis. A general note: Quantitative PCR measures a nucleic acid by following its amplification.

The species entered for data set [8] is Homo sapiens. Nature of the data set: Inhibition of de novo protein synthesis in HUVECtert at 2 to 5 uM after 30 mins by Click-iT OPP/Alexa fluor 488 picolyl azide reagent based flow cytometry. It is filed as functional. The method, boiled down:
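HUVECtert (1 × 10^6 cells in tubes) exposed 30 min to agent (2 or 5 μM; cycloheximide 1−35 μM) or vehicle, then 20 μM OPP 30 min; fixed, permeabilised, Alexa 488 click-labelled in Tris buffer pH 7.4; FL-1 flow cytometry relative to control; n = 3, one-way ANOVA/Dunnett.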
For orientation: Flow cytometry measures light scatter and fluorescence of single cells or particles in a stream.

These results are taken from ChEMBL document CHEMBL4138188, “Eurycomalactone Inhibits Expression of Endothelial Adhesion Molecules at a Post-Transcriptional Level” (J Nat Prod, 2017).

Structures are written as SMILES. Active and inactive are the calls of the source. No cut-off for these calls is given here.

With `CC1=CC(=O)[C@@H](O)[C@@]2(C)[C@H]1CC(=O)[C@@]1(C)[C@H]3C(=O)O[C@H]([C@@H]3C)[C@H](O)[C@@H]12` [EURYCOMALACTONE], the Activity result in data set [1] and in data set [2] was “Non-Toxic” each time. In addition, the inhibition entry (in data set [3]; in data set [4]; in data set [5]; in data set [6]; in the data set filed under Homo sapiens [7]) was “inactive” in each case. Also, the inhibition entry in the data set filed under Homo sapiens [8] was “Active”.
